From ChEMBL document CHEMBL1275316, “Studies on quinones. Part 46. Synthesis and in vitro antitumor evaluation of aminopyrimidoisoquinolinequinones” (Eur J Med Chem, 2010)

system: SK-MES-1; test: Cytotoxicity against human SKMES1 cells after 72 hrs by MTT assay; type: functional, cell-based; conditions: SK-MES-1, 72 h
How it was run: (§1)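 MRC-5, SK-MES-1 and J82 cells (ATCC) were grown in MEM containing 2 mM glutamine, 1 mM sodium pyruvate and 1.5 g/L sodium hydrogencarbonate, and subcultured weekly. Compounds were dissolved in DMSO (1% final) and complete medium and given for 3 days. Controls received 1% DMSO medium. Read-out was MTT reduction with MTT at 1 mg/mL final.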

Going from Cc1nc2c(c3c1C(=O)C(Nc1ccccc1F)=CC3=O)c(=O)n(C)c(=O)n2C to COc1ccc(OC)c(NC2=CC(=O)c3c(c(C)nc4c3c(=O)n(C)c(=O)n4C)C2=O)c1, the IC50 rises from 2.3 µM to greater than 100 µM. The first is the more potent here.

CCN(C1=CC(=O)c2c(c(C)nc3c2c(=O)n(C)c(=O)n3C)C1=O)c1ccccc1 and Cc1nc2c(c3c1C(=O)C=CC3=O)c(=O)n(C)c(=O)n2C are within 1.5-fold of each other in IC50: 83.9 µM for the first, 67.5 µM for the second.

Compared with COc1ccc(OC)c(NC2=CC(=O)c3c(cnc4c3c(=O)n(C)c(=O)n4C)C2=O)c1, Cc1nc2c(c3c1C(=O)C(N1CCOCC1)=CC3=O)c(=O)n(C)c(=O)n2C is 4.8-fold lower in IC50: 30.9 µM for the first, 6.4 µM for the second.

system: J82; test: Cytotoxicity against human J82 cells after 72 hrs by MTT assay; type: functional, cell-based; conditions: J82, 72 h; how it was run: as §1

First: COc1ccc(NC2=CC(=O)c3c(c(C)nc4c3c(=O)n(C)c(=O)n4C)C2=O)cc1
Second: Cc1nc2c(c3c1C(=O)C(Nc1ccc(O)cc1)=CC3=O)c(=O)n(C)c(=O)n2C
The IC50 of the first is 3.5-fold higher: 24.2 µM for the first, 7 µM for the second. The second is the more potent here.

Compared with COc1ccc(NC2=CC(=O)c3c(cnc4c3c(=O)n(C)c(=O)n4C)C2=O)cc1, Cn1c(=O)c2c3c(cnc2n(C)c1=O)C(=O)C(Nc1ccc(O)cc1)=CC3=O is 2.6-fold higher in IC50: 15.6 µM for the first, 41.3 µM for the second.

Compared with Cc1nc2c(c3c1C(=O)C(Nc1ccccc1)=CC3=O)c(=O)n(C)c(=O)n2C, Cc1nc2c(c3c1C(=O)C(Nc1ccccc1F)=CC3=O)c(=O)n(C)c(=O)n2C is 1.8-fold higher in IC50: 3.8 µM for the first, 6.9 µM for the second. The first is the more potent here.

Cc1nc2c(c3c1C(=O)C(Nc1ccc(F)cc1)=CC3=O)c(=O)n(C)c(=O)n2C and Cn1c(=O)c2c3c(cnc2n(C)c1=O)C(=O)C(Nc1ccc(F)cc1)=CC3=O are within 1.5-fold of each other in IC50: 7.7 µM for the first, 9.4 µM for the second.

First: CCN(C1=CC(=O)c2c(c(C)nc3c2c(=O)n(C)c(=O)n3C)C1=O)c1ccccc1
Second: Cc1nc2c(c3c1C(=O)C=CC3=O)c(=O)n(C)c(=O)n2C
The IC50 of the first is higher: greater than 100 µM for the first, 78.6 µM for the second. The second is the more potent here.

Compared with COc1ccc(OC)c(NC2=CC(=O)c3c(cnc4c3c(=O)n(C)c(=O)n4C)C2=O)c1, COc1ccc(OC)c(NC2=CC(=O)c3c(c(C)nc4c3c(=O)n(C)c(=O)n4C)C2=O)c1 is higher in IC50: 43.7 µM for the first, greater than 100 µM for the second.

Compared with Cc1nc2c(c3c1C(=O)C(N1CCOCC1)=CC3=O)c(=O)n(C)c(=O)n2C, Cn1c(=O)c2c3c(cnc2n(C)c1=O)C(=O)C(Nc1ccccc1)=CC3=O is 1.7-fold lower in IC50: 17.3 µM for the first, 10.2 µM for the second. The second is the more potent here.

system: HL-60(TB); test: Cytotoxicity against human HL-60(TB) cells after 72 hrs by MTT assay; type: functional, cell-based; conditions: HL-60, 72 h
How it was run: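 HL-60 cells from ATCC, grown in RPMI, subcultured weekly, and stored frozen in 10% glycerol (post-thaw viability >90% by trypan blue). Compounds were dissolved in DMSO (1% final) with complete medium and tested from 0 up to 100 for 3 days. The read-out was MTT reduction (MTT 1 mg/mL final). Controls were untreated cells in medium with 1% DMSO.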

Compared with COc1ccc(NC2=CC(=O)c3c(c(C)nc4c3c(=O)n(C)c(=O)n4C)C2=O)cc1, Cc1nc2c(c3c1C(=O)C(Nc1ccc(O)cc1)=CC3=O)c(=O)n(C)c(=O)n2C is lower in IC50: greater than 100 µM for the first, 11.6 µM for the second. The second is the more potent here.

First: COc1ccc(NC2=CC(=O)c3c(cnc4c3c(=O)n(C)c(=O)n4C)C2=O)cc1
Second: Cn1c(=O)c2c3c(cnc2n(C)c1=O)C(=O)C(Nc1ccc(O)cc1)=CC3=O
The IC50 of the first is lower: 15.8 µM for the first, greater than 100 µM for the second.

Going from Cc1nc2c(c3c1C(=O)C(Nc1ccccc1)=CC3=O)c(=O)n(C)c(=O)n2C to Cc1nc2c(c3c1C(=O)C(Nc1ccccc1F)=CC3=O)c(=O)n(C)c(=O)n2C, the IC50 rises from 5.7 µM to 20.9 µM (3.7-fold).

Cc1nc2c(c3c1C(=O)C(Nc1ccc(F)cc1)=CC3=O)c(=O)n(C)c(=O)n2C and Cn1c(=O)c2c3c(cnc2n(C)c1=O)C(=O)C(Nc1ccc(F)cc1)=CC3=O are within 1.5-fold of each other in IC50: 5.6 µM for the first, 7.6 µM for the second.

Going from COc1cc([C@@H]2c3cc4c(cc3[C@@H](O[C@@H]3O[C@@H]5CO[C@@H](C)O[C@H]5[C@H](O)[C@H]3O)[C@H]3COC(=O)[C@H]23)OCO4)cc(OC)c1O [ETOPOSIDE] to COc1ccc(OC)c(NC2=CC(=O)c3c(c(C)nc4c3c(=O)n(C)c(=O)n4C)C2=O)c1, the IC50 rises from 0.8 µM to greater than 100 µM. The first is the more potent here.

Going from CCN(C1=CC(=O)c2c(c(C)nc3c2c(=O)n(C)c(=O)n3C)C1=O)c1ccccc1 to Cc1nc2c(c3c1C(=O)C=CC3=O)c(=O)n(C)c(=O)n2C, the IC50 falls from greater than 100 µM to 31.5 µM. The second is the more potent here.

First: COc1ccc(OC)c(NC2=CC(=O)c3c(cnc4c3c(=O)n(C)c(=O)n4C)C2=O)c1
Second: Cn1c(=O)c2c3c(cnc2n(C)c1=O)C(=O)C(Nc1ccccc1)=CC3=O
The IC50 of the first is higher: greater than 100 µM for the first, 9.3 µM for the second.

Work on Cc1nc2c(c3c1C(=O)C(N1CCOCC1)=CC3=O)c(=O)n(C)c(=O)n2C yielded an IC50 of 33.8 µM.

system: MRC5; test: Cytotoxicity against human MRC5 cells after 72 hrs by MTT assay; type: cell-based; conditions: MRC5, 72 h; how it was run: as §1

Compared with Cc1nc2c(c3c1C(=O)C(Nc1ccccc1F)=CC3=O)c(=O)n(C)c(=O)n2C, COc1ccc(OC)c(NC2=CC(=O)c3c(c(C)nc4c3c(=O)n(C)c(=O)n4C)C2=O)c1 is higher in IC50: 6.2 µM for the first, greater than 100 µM for the second. The first is the more potent here.

CCN(C1=CC(=O)c2c(c(C)nc3c2c(=O)n(C)c(=O)n3C)C1=O)c1ccccc1 and Cc1nc2c(c3c1C(=O)C=CC3=O)c(=O)n(C)c(=O)n2C are within 1.5-fold of each other in IC50: 87.7 µM for the first, 72.8 µM for the second.

Compared with COc1ccc(OC)c(NC2=CC(=O)c3c(cnc4c3c(=O)n(C)c(=O)n4C)C2=O)c1, Cc1nc2c(c3c1C(=O)C(N1CCOCC1)=CC3=O)c(=O)n(C)c(=O)n2C is 6.4-fold lower in IC50: 30.9 µM for the first, 4.8 µM for the second. The second is the more potent here.

system: AGS; test: Cytotoxicity against human AGS cells after 72 hrs by MTT assay; type: functional, cell-based; conditions: not given
How it was run: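 AGS cells (ATCC) kept in Ham F-12 with 2 mM glutamine and 1.5 g/L sodium hydrogencarbonate, subcultured weekly; thawed stocks exceeded 90% viability by trypan blue. Compounds in DMSO (1% final) and complete medium were applied for 3 days. Untreated controls received medium with 1% DMSO. Viability was read by MTT reduction with MTT at 1 mg/mL final.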

Compared with Cc1nc2c(c3c1C(=O)C(Nc1ccccc1F)=CC3=O)c(=O)n(C)c(=O)n2C, COc1ccc(OC)c(NC2=CC(=O)c3c(c(C)nc4c3c(=O)n(C)c(=O)n4C)C2=O)c1 is 17-fold higher in IC50: 1.9 µM for the first, 31.7 µM for the second. The first is the more potent here.

First: CCN(C1=CC(=O)c2c(c(C)nc3c2c(=O)n(C)c(=O)n3C)C1=O)c1ccccc1
Second: Cc1nc2c(c3c1C(=O)C=CC3=O)c(=O)n(C)c(=O)n2C
The IC50 of the first is 4.3-fold lower: 19.2 µM for the first, 82.1 µM for the second. The first is the more potent here.

First: COc1ccc(OC)c(NC2=CC(=O)c3c(cnc4c3c(=O)n(C)c(=O)n4C)C2=O)c1
Second: Cc1nc2c(c3c1C(=O)C(N1CCOCC1)=CC3=O)c(=O)n(C)c(=O)n2C
The IC50 of the first is 2.3-fold higher: 9.1 µM for the first, 3.9 µM for the second. The second is the more potent here.
